Sampled rows, rich in hits. Any-hit rate of the full collection: about 1.6%.
TRAIL sens C8 = sensitizes caspase-8 expressing cells to TRAIL | NB7+C8 cells + TRAIL, ATPlite viability luminescence | inhibition (viability loss, TRAIL sensitization), % at 10 µM | 360,000 tested, 1% active | AID 624354;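 active = compounds causing at least 50% loss of cell viability in the single-dose screen, relative to plate controls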
FLuc inh counter = Photinus pyralis luciferase inhibition counter-screen; P08659; ATPLite firefly luciferase biochemical luminescence, 10 min; inhibition, % at 10 µM; 200,000 tested, 1.5% active;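 active = inhibition above about 50% when tested at 10 µM, limit read from the data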
Target sequence (P08659 whole entry, looked up): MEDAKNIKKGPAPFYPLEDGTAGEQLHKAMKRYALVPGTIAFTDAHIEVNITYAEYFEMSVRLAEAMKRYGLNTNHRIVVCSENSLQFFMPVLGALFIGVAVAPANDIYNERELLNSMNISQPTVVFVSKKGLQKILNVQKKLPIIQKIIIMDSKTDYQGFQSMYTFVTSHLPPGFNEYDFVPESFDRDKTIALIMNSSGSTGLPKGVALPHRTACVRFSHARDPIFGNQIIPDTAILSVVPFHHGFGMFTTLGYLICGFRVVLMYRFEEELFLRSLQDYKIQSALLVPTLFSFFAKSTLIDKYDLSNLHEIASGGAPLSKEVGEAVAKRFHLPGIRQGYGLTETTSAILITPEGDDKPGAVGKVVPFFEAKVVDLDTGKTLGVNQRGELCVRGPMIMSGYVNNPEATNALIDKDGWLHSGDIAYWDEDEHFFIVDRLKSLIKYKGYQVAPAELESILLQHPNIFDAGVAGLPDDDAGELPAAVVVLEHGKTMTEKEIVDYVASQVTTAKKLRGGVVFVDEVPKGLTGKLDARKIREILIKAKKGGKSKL
FLuc stim CS = firefly luciferase counter-screen for stimulation assays. P08659. ATPlite luciferase biochemical, luminescence, 10 min; 0 = ATP-free wells, 1 = DMSO control. activation factor at 10 µM. 200,000 tested, under 10 active;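 active = luciferase activation factor, scaled between plate controls, of at least 2 with compound at 10 µM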
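Material: Luciferase/luciferin reagent mix; Doses: test compounds dosed from 2 mM stocks in 100% DMSO; Schedule: 10 min incubation after luciferase reagent addition, room temperature; Measured by: luminescence from luciferase reaction; Read-out: luminescence gain marking luciferase activators.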
PPC-1+TRAIL kill = compounds killing PPC-1 cancer cells with TRAIL present (potentiator screen, no TRAIL-free arm); PPC-1 cells + TRAIL, ATPLite viability luminescence; cell killing (% activity), % at 4 µM or 5 µM; 220,000 tested, 0.41% active;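 active = cell killing above 50% in the first pass at 4 µM, then a duplicate retest at 5 µM averaging 50% or more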;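 also: plate controls were cells with TRAIL plus DMSO for no effect and medium-only wells lacking cells for full effect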
* hit, by the source's call; . = not tested or not shown.

SMILES	TRAIL sens C8	FLuc inh counter	FLuc stim CS	PPC-1+TRAIL kill
COC(=O)c1ccc2c(=O)[nH]c(COC(=O)c3c(-c4ccccc4)noc3C)nc2c1	0	.	.	.
Cc1ccc(NC(=O)CCNCc2ccco2)cc1S(=O)(=O)N(C)C	3	79*	0.2	15
C(=N\Nc1nc2ccccc2[nH]1)/c1cccs1	5	68*	0.3	27
Cc1ccc(SCc2cn3c(C)csc3n2)cc1	30	64*	0.4	40
COc1ccc(/C(C)=N/Nc2nc3ccccc3nc2C)cc1	22	.	.	3
CC(C)(C)OC(=O)NCc1ccc(NC(=O)c2nc[nH]c2C(=O)Nc2cc(Br)ccc2F)cc1	12	.	.	.
CCCC(=O)OCCNc1cc(Sc2nccn2C)c2nonc2c1[N+](=O)[O-]	57*	-7	1.1	13
O=C(Cn1ncc(Cl)c(Cl)c1=O)Nc1ccc2c(c1)OCO2	94*	.	.	.
CCN(CC)S(=O)(=O)c1ccc(C)c(NS(=O)(=O)c2cc(/C=C/C(=O)O)cc(OC)c2OC)c1	3	-8	1.1	3
CC(NCc1cc(Br)ccc1OCC(N)=O)C12CC3CC(CC(C3)C1)C2 (centres undefined)	-10	.	.	.
Cc1ccc(C2=NN=C(NC(=O)CSc3nncn3C)SC2)cc1	11	86*	0.1	1
Cn1c2c(c3cc([N+](=O)[O-])ccc31)CCCC2	-2	.	.	.
CC1=CC(C)(C(Cl)(Cl)Cl)C(C)=CC1=NO (centres undefined)	1	.	.	.
O=C(Nc1ccc2nc(-c3ccccn3)[nH]c2c1)C1CCCCC1	53*	63*	0.4	38
CCCCn1nnnc1C(c1cc2ccccc2o1)N(CCN(C)C)Cc1ccccc1 (centres undefined)	12	.	.	.
CCCS(=O)(=O)NC(=O)C1(C)CCCN(C(=O)c2cc(OC)ccc2Br)C1 (centres undefined)	-10	.	.	.
COc1cccc(NC(=O)c2ccc3c(c2)OCCO3)c1	87*	.	.	.
O=C(/C=C/c1ccc2c(c1)OCO2)Nc1nc(-c2ccc(F)cc2F)cs1	.	-1	1	18
O=C(Nc1cccc(Cl)c1)c1ccc2c(c1)OCCO2	59*	.	.	.
COCC(=O)OC1CCn2c1nc1c2C(=O)C(C)=C(NC(C)=O)C1=O (centres undefined)	69*	.	.	.
O=C(N/N=C1\CCc2ccccc21)c1ccccc1Cl	10	26	0.7	22
C#CCOCCOCCOCCNc1nc(N2CCN(C(=O)CCCCCCCCCCNC(=O)[C@H](CCCCN)n3cc(C)nn3)CC2)nc(N2CCN(C(=O)CCCCCCCCCCNC(=O)[C@@H]([C@H](C)CC)n3cc(CCCCCN)nn3)CC2)n1	97*	.	.	.
O=[N+]([O-])c1cc(S(=O)(=O)C(F)(F)F)ccc1Sc1nc2ccccc2[nH]1	86*	-7	1.1	11
Cc1c(-c2ccccc2)nc2ccccc2c1C(=O)Nc1ccncc1	-5	.	.	.
CN(C)c1ccc(C=Cc2cnccn2)cc1	80*	.	.	.
SMILES	TRAIL sens C8	FLuc inh counter	FLuc stim CS	PPC-1+TRAIL kill
O=C(NC(Cc1ccc(O)cc1)C(=O)N=Nc1c(O)[nH]c2ccccc12)c1ccccc1 (centres undefined)	-7	.	.	.
CCN1CCN(Cc2ccc(NC(=O)Nc3cccs3)cc2)CC1	32	74*	0.3	7
CC(NC(=O)Nc1nnc(C(F)(F)F)s1)(C(F)(F)F)C(F)(F)F	51*	-2	1	8
Cc1ccc(S(=O)(=O)N2CCOCC2)cc1C(=O)OCC(=O)c1c(N)n(C)c(=O)n(C)c1=O	-2	.	.	.
COc1ccc(C(=O)Nc2nnc(SCC(=O)NC3CCCC3)s2)c(OC)c1	72*	.	.	.
COc1ccc2nc(C)cc(N/N=C/c3cccc(OC)c3O)c2c1	51*	.	.	.
O=C(Nc1ccc(Oc2c(F)c(F)c(F)c(F)c2F)cc1)OC1CCN2Cc3ccccc3N=C12 (centres undefined)	69*	.	.	-17
COc1ccc(/C=N/Nc2cc(C)nc(-n3nc(C)cc3C)n2)c(OC)c1	55*	-4	1	24
COc1ccccc1C(=O)Nc1nnc(SCC(=O)NCc2ccco2)s1	16	.	.	.
O=C(NCCc1ccccc1)c1ccncc1	.	-5	1	16
CN(C)S(=O)(=O)c1cccc(-c2cn3cc(Cl)ccc3n2)c1	18	7	0.9	20
COc1ccc2oc(-c3ccccc3)cc(=O)c2c1	72*	.	.	.
Cc1ccn2c(NC(=O)c3ccccc3)c(-c3ccccc3)nc2c1	-9	.	.	.
Cc1ccc2c(Cl)c(Cc3ccccc3)c(=S)[nH]c2n1	-1	.	.	.
CC(C)C[C@H]1CNC(=S)N1C[C@H]1CCCN1C[C@H](Cc1ccccc1)N1C[C@H](CC(C)C)N(CCc2ccccc2)C1=S	-21	.	.	.
COc1ccc(C(=O)O/N=C(\N)c2ccccc2Cl)cc1OC	78*	.	.	.
CN(C)c1ccc(/C=C/C(=O)c2ccc(O)cc2)cc1	63*	.	.	.
Cc1nc2ccccc2c2c1C(=O)N(c1cccc(C(=O)O)c1)C2=O	0	-3	1	1
O=C(NC(=O)c1ccccc1)Nc1ccccc1	54*	.	.	.
Cc1ccc(-n2nnnc2-c2cccs2)cc1[N+](=O)[O-]	-2	.	.	.
O=C(NC1CC1)c1cccc2c1C(=O)c1ccc(N3CCC(Cc4ccccc4)CC3)cc1S2(=O)=O	23	.	.	.
Cc1ccc(C(=O)N2CCCCC2)cc1S(=O)(=O)N1CCOCC1	6	.	.	.
Nc1nc2ccc(N3CCOCC3)cc2s1	48	66*	0.3	18
Cc1cc(C(=O)COC(=O)c2ccc(O)cc2)c(C)n1CC1CCCO1 (centres undefined)	28	53*	0.5	22
O=C1/C(=C/c2cccs2)COc2ccccc21	14	71*	0.3	8
SMILES	TRAIL sens C8	FLuc inh counter	FLuc stim CS	PPC-1+TRAIL kill
Cc1ccc(N=Cc2c(C)[nH]n(-c3nc4ccccc4[nH]3)c2=O)cc1	89*	79*	0.2	79*
O=S1(=O)C=C(Sc2nnc(-c3ccccc3)o2)c2ccccc21	73*	2	1	21
CC(=O)Nc1ccc(/C=C2\Sc3ccccc3C2=O)cc1	-3	.	.	5
CCC(CC)C(=O)N(C)c1c(C)nc2c(OCCC3CCCCC3)cccn12	0	.	.	.
CO/N=C/c1cccn1-c1nccc(N(C)C)c1C#N	28	1	1	3
COc1ccc2cc(/C=N/NC(=O)CN(c3ccccc3C)S(=O)(=O)c3ccccc3)c(Cl)nc2c1	0	-5	1.1	10
O=C(Cn1ncc(Cl)c(Cl)c1=O)c1ccc2c(c1)OCCO2	89*	.	.	.
CC(C)c1ccc(NC(=O)Nc2nc(C(N)CCc3ccccc3)cs2)cc1 (centres undefined)	95*	.	.	.
C[C@H]1CN(CCc2ccccc2)C(=O)[C@@H]1CC(=O)Nc1ccc(Br)cc1	0	.	.	.
O=C(N/N=C/C(Cl)=C/c1ccccc1)c1cnccn1	21	56*	0.4	16
CCOc1ccc(NC(=O)CN(C)C(=O)c2sc3ccccc3c2Cl)cc1OCC	-3	.	.	.
Cc1cc(NS(=O)(=O)c2ccc(NC(=O)Cc3ccccc3)cc2)nc(C)n1	-11	.	.	.
COc1ccc(-c2cc(C(=O)O)nc3ccc4ccccc4c23)cc1OC	34	65*	0.3	42
CC(C)c1nnc(NC(=O)c2c(O)c3cccc4c3n(c2=O)CCC4)s1	60*	-6	1.1	9
O=S(=O)(NC(=NCCc1ccc(Cl)cc1)c1ccccc1Cl)c1cccs1	-2	-6	1.1	-1
CC(=O)Nc1cccc(-c2cn3ccc(C)cc3n2)c1	47	76*	0.2	27
O=C(Nc1nc2c(s1)CCCC2)c1ccc2ncsc2c1	50	59*	0.4	12
Cc1ccc(NC(=O)c2ccccc2O)cc1	52*	78*	0.2	41
COc1ccccc1OCC(=O)Nc1cc(S(=O)(=O)N2CCOCC2)ccc1N1CCCCC1	6	.	.	.
CCOC(=O)c1nn(-c2ccc(C)cc2)c(=O)cc1OCC(=O)N1CCN(c2ccccc2)CC1	-4	.	.	.
